In brackets after ≈: the same amount, converted by molar mass.
Columns and labels:
Aspergillus niger [1] = experiment: Antifungal activity against Aspergillus niger at 100 ug/ml incubated for 48 hrs by agar well diffusion method; format: functional; conditions: read-out: DIZ
Outline: (§1)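 Compounds dissolved in DMSO at 5 mg mL⁻¹ and 5–20 µL added to 6 mm wells, giving 25, 50, 75, 100 µg per well. Bavistin was the positive control and DMSO the negative control. Plates incubated at 28 °C for 48 h, then inhibition zone diameter (mm) measured. Values are means of three determinations.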

Candida albicans [2] = experiment: Antifungal activity against Candida albicans at 100 ug/ml incubated for 48 hrs by agar well diffusion method; format: functional; conditions: read-out: DIZ; outline: as §1
Aspergillus niger [3] = experiment: Antifungal activity against Aspergillus niger at 50 ug/ml incubated for 48 hrs by agar well diffusion method; format: functional; conditions: read-out: DIZ; outline: as §1
Candida albicans [4] = experiment: Antifungal activity against Candida albicans at 50 ug/ml incubated for 48 hrs by agar well diffusion method; format: functional; conditions: read-out: DIZ; outline: as §1
Aspergillus niger [5] = experiment: Antifungal activity against Aspergillus niger at 75 ug/ml incubated for 48 hrs by agar well diffusion method; format: functional; conditions: read-out: DIZ; outline: as §1
Candida albicans [6] = experiment: Antifungal activity against Candida albicans at 75 ug/ml incubated for 48 hrs by agar well diffusion method; format: functional; conditions: read-out: DIZ; outline: as §1
Fusarium oxysporum [7] = experiment: Antifungal activity against Fusarium oxysporum incubated for 48 to 72 hrs by microdilution method; format: functional
Outline: (§2)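 Sabouraud agar plates inoculated with fungal suspension at 10⁵ CFU mL⁻¹ plus serially diluted compounds and bavistin reference, both in DMSO. Incubated at 25 °C for 48–72 h. MIC is the lowest concentration completely inhibiting growth. Values are means of three determinations.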

Fusarium oxysporum [8] = experiment: Antifungal activity against Fusarium oxysporum at 50 ug/ml incubated for 48 hrs by agar well diffusion method; format: functional; conditions: read-out: DIZ; outline: as §1
Candida albicans [9] = experiment: Antifungal activity against Candida albicans incubated for 48 to 72 hrs by microdilution method; format: functional; outline: as §2
Fusarium oxysporum [10] = experiment: Antifungal activity against Fusarium oxysporum at 25 ug/ml incubated for 48 hrs by agar well diffusion method; format: functional; conditions: read-out: DIZ; outline: as §1
Candida albicans [11] = experiment: Antifungal activity against Candida albicans at 25 ug/ml incubated for 48 hrs by agar well diffusion method; format: functional; conditions: read-out: DIZ; outline: as §1
Fusarium oxysporum [12] = experiment: Antifungal activity against Fusarium oxysporum at 100 ug/ml incubated for 48 hrs by agar well diffusion method; format: functional; conditions: read-out: DIZ; outline: as §1
Aspergillus niger [13] = experiment: Antifungal activity against Aspergillus niger at 25 ug/ml incubated for 48 hrs by agar well diffusion method; format: functional; conditions: read-out: DIZ; outline: as §1
Fusarium oxysporum [14] = experiment: Antifungal activity against Fusarium oxysporum at 75 ug/ml incubated for 48 hrs by agar well diffusion method; format: functional; conditions: read-out: DIZ; outline: as §1
Aspergillus niger [15] = experiment: Antifungal activity against Aspergillus niger incubated for 48 to 72 hrs by microdilution method; format: functional; outline: as §2
Bacillus subtilis [16] = experiment: Antibacterial activity against Bacillus subtilis at 25 ug/ml incubated for 24 hrs by agar well diffusion method; format: functional; conditions: read-out: DIZ
Outline: (§3)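 Bacteria grown in nutrient broth at 37 °C for 24 h, then subcultured at room temperature. Compounds dissolved in DMSO at 5 mg mL⁻¹ and 5–20 µL added to 6 mm wells, giving 25, 50, 75, 100 µg per well. Gentamicin was the positive control and DMSO the negative control. Plates held at 37 °C for 24 h, then inhibition zone diameter (mm) measured. Values are means of three determinations.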

Staphylococcus aureus [17] = experiment: Antibacterial activity against Staphylococcus aureus at 75 ug/ml incubated for 24 hrs by agar well diffusion method; format: functional; conditions: read-out: DIZ; outline: as §3
Staphylococcus aureus [18] = experiment: Antibacterial activity against Staphylococcus aureus at 25 ug/ml incubated for 24 hrs by agar well diffusion method; format: functional; conditions: read-out: DIZ; outline: as §3
Bacillus subtilis [19] = experiment: Antibacterial activity against Bacillus subtilis incubated for 24 hrs by microdilution method; format: functional
Staphylococcus aureus [20] = experiment: Antibacterial activity against Staphylococcus aureus at 50 ug/ml incubated for 24 hrs by agar well diffusion method; format: functional; conditions: read-out: DIZ; outline: as §3
Escherichia coli [21] = experiment: Antibacterial activity against Escherichia coli incubated for 24 hrs by microdilution method; format: functional
Klebsiella pneumoniae [22] = experiment: Antibacterial activity against Klebsiella pneumoniae at 100 ug/ml incubated for 24 hrs by agar well diffusion method; format: functional; conditions: read-out: DIZ; outline: as §3
Escherichia coli [23] = experiment: Antibacterial activity against Escherichia coli at 50 ug/ml incubated for 24 hrs by agar well diffusion method; format: functional; conditions: read-out: DIZ; outline: as §3
Klebsiella pneumoniae [24] = experiment: Antibacterial activity against Klebsiella pneumoniae at 25 ug/ml incubated for 24 hrs by agar well diffusion method; format: functional; conditions: read-out: DIZ; outline: as §3
Staphylococcus aureus [25] = experiment: Antibacterial activity against Staphylococcus aureus at 100 ug/ml incubated for 24 hrs by agar well diffusion method; format: functional; conditions: read-out: DIZ; outline: as §3
Klebsiella pneumoniae [26] = experiment: Antibacterial activity against Klebsiella pneumoniae at 75 ug/ml incubated for 24 hrs by agar well diffusion method; format: functional; conditions: read-out: DIZ; outline: as §3
Erythrocyte = experiment: Anti-inflammatory activity in human RBC assessed as inhibition of hypotonic solution-induced hemolysis after 10 mins by spectrophotometric method; format: functional, cell-based
Outline: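 Human blood (heparinized) washed with 0.9% saline, packed cells made into a 40% v/v stock in isotonic phosphate buffer (154 mM NaCl, 10 mM sodium phosphate, pH 7.4). Stock RBC mixed with hypotonic buffer (50 mM NaCl, 10 mM phosphate, pH 7.4) plus sample at 20–100 µg mL⁻¹.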

Escherichia coli [27] = experiment: Antibacterial activity against Escherichia coli at 100 ug/ml incubated for 24 hrs by agar well diffusion method; format: functional; conditions: read-out: DIZ; outline: as §3
Bacillus subtilis [28] = experiment: Antibacterial activity against Bacillus subtilis at 100 ug/ml incubated for 24 hrs by agar well diffusion method; format: functional; conditions: read-out: DIZ; outline: as §3
Staphylococcus aureus [29] = experiment: Antibacterial activity against Staphylococcus aureus incubated for 24 hrs by microdilution method; format: functional
Klebsiella pneumoniae [30] = experiment: Antibacterial activity against Klebsiella pneumoniae at 50 ug/ml incubated for 24 hrs by agar well diffusion method; format: functional; conditions: read-out: DIZ; outline: as §3
Klebsiella pneumoniae [31] = experiment: Antibacterial activity against Klebsiella pneumoniae incubated for 24 hrs by microdilution method; format: functional
Escherichia coli [32] = experiment: Antibacterial activity against Escherichia coli at 75 ug/ml incubated for 24 hrs by agar well diffusion method; format: functional; conditions: read-out: DIZ; outline: as §3
Bacillus subtilis [33] = experiment: Antibacterial activity against Bacillus subtilis at 75 ug/ml incubated for 24 hrs by agar well diffusion method; format: functional; conditions: read-out: DIZ; outline: as §3
Bacillus subtilis [34] = experiment: Antibacterial activity against Bacillus subtilis at 50 ug/ml incubated for 24 hrs by agar well diffusion method; format: functional; conditions: read-out: DIZ; outline: as §3
Escherichia coli [35] = experiment: Antibacterial activity against Escherichia coli at 25 ug/ml incubated for 24 hrs by agar well diffusion method; format: functional; conditions: read-out: DIZ; outline: as §3

Question: What does the source list for COC(=O)Nc1nc2ccccc2[nH]1 [CARBENDAZIM]?
Answer: zone of inhibition at 100 µg/mL (Aspergillus niger [1]): 36 mm; zone of inhibition at 100 µg/mL (Candida albicans [2]): 32 mm; zone of inhibition at 50 µg/mL (Aspergillus niger [3]): 27 mm; zone of inhibition at 50 µg/mL (Candida albicans [4]): 24 mm; zone of inhibition at 75 µg/mL (Aspergillus niger [5]): 33 mm; zone of inhibition at 75 µg/mL (Candida albicans [6]): 29 mm; MIC (Fusarium oxysporum [7]): 27 µg/mL (≈ 141 µM); zone of inhibition at 50 µg/mL (Fusarium oxysporum [8]): 27 mm; MIC (Candida albicans [9]): 28 µg/mL (≈ 146 µM); zone of inhibition at 25 µg/mL (Fusarium oxysporum [10]): 22 mm; zone of inhibition at 25 µg/mL (Candida albicans [11]): 19 mm; zone of inhibition at 100 µg/mL (Fusarium oxysporum [12]): 36 mm; zone of inhibition at 25 µg/mL (Aspergillus niger [13]): 20 mm; zone of inhibition at 75 µg/mL (Fusarium oxysporum [14]): 33 mm; MIC (Aspergillus niger [15]): 27 µg/mL (≈ 141 µM)

Question: What does the source list for Cl.N[C@@H](Cc1ccccc1)C(=O)Oc1ccc2c(=O)c3ccccc3oc2c1?
Answer: zone of inhibition at 25 µg/mL (Bacillus subtilis [16]): 22 mm; zone of inhibition at 75 µg/mL (Staphylococcus aureus [17]): 34 mm; zone of inhibition at 100 µg/mL (Aspergillus niger [1]): 41 mm; zone of inhibition at 25 µg/mL (Staphylococcus aureus [18]): 22 mm; zone of inhibition at 100 µg/mL (Candida albicans [2]): 40 mm; MIC (Bacillus subtilis [19]): 22 µg/mL; zone of inhibition at 50 µg/mL (Aspergillus niger [3]): 30 mm; zone of inhibition at 50 µg/mL (Staphylococcus aureus [20]): 27 mm; MIC (Escherichia coli [21]): 22 µg/mL; zone of inhibition at 50 µg/mL (Candida albicans [4]): 28 mm; zone of inhibition at 75 µg/mL (Aspergillus niger [5]): 36 mm; zone of inhibition at 100 µg/mL (Klebsiella pneumoniae [22]): 40 mm; zone of inhibition at 50 µg/mL (Escherichia coli [23]): 27 mm; zone of inhibition at 25 µg/mL (Klebsiella pneumoniae [24]): 23 mm; zone of inhibition at 75 µg/mL (Candida albicans [6]): 34 mm; zone of inhibition at 100 µg/mL (Staphylococcus aureus [25]): 38 mm; MIC (Fusarium oxysporum [7]): 26 µg/mL; zone of inhibition at 50 µg/mL (Fusarium oxysporum [8]): 25 mm; zone of inhibition at 75 µg/mL (Klebsiella pneumoniae [26]): 34 mm; IC50 (Erythrocyte): 38 µg/mL; zone of inhibition at 100 µg/mL (Escherichia coli [27]): 37 mm; zone of inhibition at 100 µg/mL (Bacillus subtilis [28]): 38 mm; MIC (Staphylococcus aureus [29]): 22 µg/mL; MIC (Candida albicans [9]): 28 µg/mL; zone of inhibition at 50 µg/mL (Klebsiella pneumoniae [30]): 29 mm; zone of inhibition at 25 µg/mL (Fusarium oxysporum [10]): 20 mm; zone of inhibition at 25 µg/mL (Candida albicans [11]): 24 mm; MIC (Klebsiella pneumoniae [31]): 24 µg/mL; zone of inhibition at 100 µg/mL (Fusarium oxysporum [12]): 36 mm; zone of inhibition at 75 µg/mL (Escherichia coli [32]): 34 mm; zone of inhibition at 25 µg/mL (Aspergillus niger [13]): 20 mm; zone of inhibition at 75 µg/mL (Bacillus subtilis [33]): 34 mm; zone of inhibition at 50 µg/mL (Bacillus subtilis [34]): 27 mm; zone of inhibition at 75 µg/mL (Fusarium oxysporum [14]): 30 mm; MIC (Aspergillus niger [15]): 26 µg/mL; zone of inhibition at 25 µg/mL (Escherichia coli [35]): 20 mm
